Here are results for ten molecules from PMC12640659 (Chemmedchem, 2025).

One test relates to HCC70 TNBC cell line. The test can be described thus: Resazurin cytotoxicity assay, HCC70. It counts as cell-based. The settings on record: for IC50: read-out: IC50 HCC70; for SI (HCC70): selectivity index versus nontumorigenic MCF12A. Summed up: (§1)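 Cells were seeded at 5.0 × 10^3 per well and left to attach overnight at 37 °C, 9% CO2, then treated with test compound for 96 h. A […] resazurin solution was added for 2–4 h at 37 °C and fluorescence read at ex 560/em 590 nm. Assays were run in triplicate, and IC50 was obtained by nonlinear regression.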
(In general: The colour change of resazurin is a common sign of viable cells or microbes.)

Test [1] deals with MDA‐MB‐231 triple‐negative breast cancer (TNBC) cell line. Put plainly: Resazurin cytotoxicity assay, MDA-MB-231. In kind it is cell-based. The settings on record: for IC50: read-out: IC50 MDA‐MB231; for SI (MDA‐MB231): selectivity index versus nontumorigenic MCF12A. Summed up: as §1
The test system of test [2] is MCF‐7 hormone receptor‐positive breast cancer cell line. Put plainly: Resazurin cytotoxicity assay, MCF7. It counts as cell-based. The settings on record: for IC50: read-out: IC50 MCF7; for SI (MCF7): selectivity index versus nontumorigenic MCF12A. In outline: as §1
The next test concerns HeLa cells. The test can be described thus: Cytotoxicity against HeLa cells. In kind it is cell-based. The settings on record: Homo sapiens, read-out: IC50 HeLa cell.
For test [3], the system named is nontumorigenic breast epithelial cell line MCF12A. Put plainly: Resazurin cytotoxicity assay, MCF12A. It counts as cell-based. The settings on record: Homo sapiens, MCF-12A, 96 h, read-out: IC50 MCF12A. Summed up: as §1
Test [4] has as its system S. aureus ATCC 12600. The test can be described thus: Antibacterial resazurin assay, S. aureus. It counts as cell-based, Staphylococcus aureus. The settings on record: for MIC: Staphylococcus aureus, ATCC12600, 6 h, read-out: MIC S. aureus; for MIC S. aureus: resazurin, 6 h, mean ± SD. In outline:
(§2)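 Twofold dilutions of test compound (100–0.78 μM) were incubated with mid-log bacteria in LB broth at 37 °C for 6 h. Precultures were grown in LB for P. aeruginosa, S. aureus and E. coli, and in TSB for A. baumannii and K. pneumoniae. Cultures were diluted 1:1000, except S. aureus at 1:500. Resazurin (0.13 mg mL−1 solution) was added for 15–30 min and fluorescence read at 560/590 nm. Assays were run in duplicate with novobiocin and nalidixic acid controls, and MIC was fitted by nonlinear regression.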

Test [5] has as its system E. coli ATCC 10536. Put plainly: Antibacterial resazurin assay, E. coli. In kind it is cell-based, Escherichia coli. The settings on record: for MIC: Escherichia coli, ATCC10536, 6 h, read-out: MIC E. coli; for MIC E. coli: resazurin, 6 h, mean ± SD. In outline:
as §2

In the next test the test system is P. aeruginosa ATCC 27853. Put plainly: Antibacterial resazurin assay, P. aeruginosa. It counts as cell-based, Pseudomonas aeruginosa. The settings on record: for MIC: Pseudomonas aeruginosa, ATCC27853, 6 h, read-out: MIC P. aeruginosa; for MIC P. aeruginosa: resazurin, 6 h, mean ± SD. In outline:
as §2

In another test the test system is A. baumannii ATCC 19606. The test can be described thus: Antibacterial resazurin assay, A. baumannii. In kind it is cell-based, Acinetobacter baumannii. The settings on record: for MIC: Acinetobacter baumannii, ATCC19606, 6 h, read-out: MIC A. baumannii; for MIC A. baumannii: resazurin, 6 h, mean ± SD. Summed up:
as §2

Test [6] concerns K. pneumoniae ST512‐K30BO. The test can be described thus: Antibacterial resazurin assay, drug-resistant K. pneumoniae. In kind it is cell-based, Klebsiella pneumoniae. The settings on record: 6 h; for MIC: Klebsiella pneumoniae, read-out: MIC K. pneumoniae; for MIC K. pneumoniae: resazurin, drug‐resistant ST512 strain, sixth column pair of SI-15. In outline: as §2
Test [7] concerns E. coli ATCC 10536. Put plainly: Time-kill kinetics, E. coli. In kind it is cell-based, Escherichia coli. The settings on record: at 1x and 4x MICs, up to 5 h. Summed up:
(§3)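 At 0.5, 1, 2, 3, 4 and 5 h, samples were pelleted, resuspended in 10 mM MgSO4 and serially diluted tenfold. Dilutions were spotted on LB agar for 16 h at 37 °C, and growth was compared visually with the untreated control.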

The subject of test [8] is S. aureus ATCC 12600. Put plainly: Time-kill kinetics, S. aureus. In kind it is cell-based, Staphylococcus aureus. The settings on record: at 1x and 4x MICs, up to 5 h. Summed up:
as §3

Where [9] appears, read: resazurin, 96 h, mean ± SD (n = 3).

Converted amounts (≈) assume the structure as drawn. Like-named read-outs stand apart in the source and are kept apart here.

With `N.N.[Cl][Pt][Cl]` [Cisplatin, reference compound], the IC50 in the test with HCC70 TNBC cell line (setting [9]) came out at 2.6 ± 1.2 µM; in test [1] (setting [9]) it was 18.1 ± 1.2 µM; in test [2] (setting [9]) it was 4.4 ± 1.2 µM. Moreover, the “SI (HCC70)” value in the test on HCC70 TNBC cell line turned out to be 4.5. Also, in test [1], the “SI (MDA‐MB231)” value was 0.6. The “SI (MCF7)” value in test [2] was 2.5.

`C[C@@H](N)[C@H](O)CCCCCCCC(=O)CCCCCCCCCCCCCC[C@@H](O[C@@H]1O[C@H](CO)[C@H](O)[C@H](O)[C@H]1O)[C@@H](C)N` [Compound 2, rhizochalin]: the 50% inhibitory concentration (IC50) in the test on HeLa cells is 7.11 µM; in the test with HCC70 TNBC cell line (Homo sapiens, HCC70, 96 h) it was 1.94 ± 1.13 µM; in test [1] (Homo sapiens, MDA-MB-231, 96 h), 4.59 ± 1.22 µM; in test [2] (Homo sapiens, MCF7, 96 h) it was 2.43 ± 1.17 µM; in test [3], 4.25 ± 1.28 µM. In addition, in the test with HCC70 TNBC cell line, the “SI (HCC70)” value turned out to be 2.2. Further, the “SI (MDA‐MB231)” value in [1] is recorded as 1.0. Besides, in test [2], the “SI (MCF7)” value is reported as 1.8. Besides, the minimum inhibitory concentration (MIC) with S. aureus ATCC 12600 [4] is 3.64 ± 0.47 µM (≈ 2.3 µg/mL); in the test with E. coli ATCC 10536 [5] it was 6.15 ± 0.04 µM (≈ 3.89 µg/mL); in the test on P. aeruginosa ATCC 27853, 3.84 ± 0.82 µM (≈ 2.43 µg/mL); with A. baumannii ATCC 19606 it was 6.29 ± 0.02 µM (≈ 3.98 µg/mL); in test [6], 8.52 ± 3.1 µM (≈ 5.39 µg/mL).

For the molecule `CC(N)C(O)CCCCCCCCCCCCCCC(=O)CCCCCCCC(O)C(C)N` (stereo not shown) [Compound 2b, rhizochalinin], the concentration for half-maximal inhibition (IC50) with HCC70 TNBC cell line (setting [9]) stood at 4.97 ± 1.2 µM; in test [1] (setting [9]) it was 6.78 ± 1.3 µM; in [2] (setting [9]), 21.4 ± 1.2 µM. Also, in the test on HCC70 TNBC cell line, the “SI (HCC70)” value is on record as 4.2. Besides, in test [1], the “SI (MDA‐MB231)” value is 3.1. Also, the “SI (MCF7)” value in test [2] was 1.0. Also, in the test with E. coli ATCC 10536 [5], the “MIC E. coli” value was determined as 49.1 ± 3.42 µM (≈ 23.1 µg/mL). For the same molecule, in the test with P. aeruginosa ATCC 27853, the “MIC P. aeruginosa” value is over 50 µM. The “MIC A. baumannii” value with A. baumannii ATCC 19606 was 55.7 ± 0.85 µM (≈ 26.2 µg/mL). For the same molecule, in test [6], the “MIC K. pneumoniae” value is 23.78 ± 0.15 µM (≈ 11.2 µg/mL).

As to `CCn1cc(C(=O)O)c(=O)c2ccc(C)nc21` [Nalidixic acid, reference compound], the MIC in the test on E. coli ATCC 10536 [5] was 0.47 ± 0.22 µM (≈ 0.109 µg/mL); with P. aeruginosa ATCC 27853 it was 0.17 ± 0.01 µM (≈ 0.0395 µg/mL); in the test on A. baumannii ATCC 19606 it was 1.28 ± 0.92 µM (≈ 0.297 µg/mL); in test [6], 28.8 ± 1.09 µM (≈ 6.7 µg/mL). The “Bactericidal endpoint, E. coli, in words” value in the test with E. coli ATCC 10536 [7] is recorded as “did not achieve bactericidal endpoints”.

With `CO[C@@H]1[C@@H](OC(N)=O)[C@@H](O)[C@H](Oc2ccc3c(O)c(NC(=O)c4ccc(O)c(CC=C(C)C)c4)c(=O)oc3c2C)OC1(C)C` [Novobiocin, reference compound], the minimal inhibitory concentration (MIC) in the test on S. aureus ATCC 12600 [4] was found to be 0.002 ± 0.002 µM (≈ 0.00123 µg/mL). For the same molecule, in the test on S. aureus ATCC 12600 [8], the “Bactericidal endpoint, S. aureus, in words” value is on record as “did not achieve bactericidal endpoints”.

Consider oceanin [Compound 4b], for which the IC50 in the test with HCC70 TNBC cell line (setting [9]) turned out to be 117 ± 1.4 µM; in [1] (setting [9]), 6.36 ± 1.4 µM; in test [2] (setting [9]) it was 8.39 ± 1.39 µM. The “SI (HCC70)” value in the test with HCC70 TNBC cell line was 0.6. For the same molecule, the “SI (MDA‐MB231)” value in test [1] is 10.4. The “SI (MCF7)” value in [2] was 7.9. Moreover, in the test with S. aureus ATCC 12600 [4], the “MIC S. aureus” value is over 50 µM. Besides, in the test with E. coli ATCC 10536 [5], the “MIC E. coli” value is over 50 µM. The “MIC P. aeruginosa” value against P. aeruginosa ATCC 27853 is over 50 µM. Also, in the test with A. baumannii ATCC 19606, the “MIC A. baumannii” value is over 50 µM. The “MIC K. pneumoniae” value in test [6] was over 50 µM.

For the molecule pentaperbenzoyl oceanin [Compound 4c], the “MIC S. aureus” value against S. aureus ATCC 12600 [4] was over 50 µM. In addition, in the test on E. coli ATCC 10536 [5], the “MIC E. coli” value is over 50 µM. In addition, in the test with P. aeruginosa ATCC 27853, the “MIC P. aeruginosa” value is over 50 µM. Also, the “MIC A. baumannii” value in the test with A. baumannii ATCC 19606 was over 50 µM. The “MIC K. pneumoniae” value in test [6] was over 50 µM.

As to “pentaperbenzoyl rhizochalinin C [Compound 3c]”, in the test with S. aureus ATCC 12600 [4], the “MIC S. aureus” value was over 50 µM. The “MIC E. coli” value in the test on E. coli ATCC 10536 [5] is over 50 µM. Also, the “MIC P. aeruginosa” value in the test with P. aeruginosa ATCC 27853 is over 50 µM. For the same molecule, the “MIC A. baumannii” value in the test with A. baumannii ATCC 19606 was over 50 µM. The “MIC K. pneumoniae” value in test [6] was over 50 µM.

In the case of rhizochalinin C [Compound 3b], the IC50 was 6.43 ± 1.1 µM in the test with HCC70 TNBC cell line (setting [9]), 6.78 ± 1.2 µM in [1] (setting [9]) and 26.4 ± 1.2 µM in test [2] (setting [9]). In addition, in the test with HCC70 TNBC cell line, the “SI (HCC70)” value worked out at 4.5. In addition, the “SI (MDA‐MB231)” value in [1] was found to be 4.3. In test [2], the “SI (MCF7)” value turned out to be 1.1. For the same molecule, the “MIC S. aureus” value with S. aureus ATCC 12600 [4] is over 50 µM. For the same molecule, in the test with E. coli ATCC 10536 [5], the “MIC E. coli” value was over 50 µM. The “MIC P. aeruginosa” value in the test with P. aeruginosa ATCC 27853 is over 50 µM. In addition, the “MIC A. baumannii” value against A. baumannii ATCC 19606 was over 50 µM. For the same molecule, in [6], the “MIC K. pneumoniae” value was over 50 µM.

Consider “tetraperbenzoyl rhizochalinin [Compound 2c]”, for which the “MIC S. aureus” value in the test on S. aureus ATCC 12600 [4] was over 50 µM. In addition, the “MIC E. coli” value in the test with E. coli ATCC 10536 [5] was over 50 µM. The “MIC P. aeruginosa” value against P. aeruginosa ATCC 27853 was over 50 µM. Also, the “MIC A. baumannii” value in the test with A. baumannii ATCC 19606 is over 50 µM. The “MIC K. pneumoniae” value in test [6] is over 50 µM.

Broadly, the IC50 is the concentration needed to halve the response being measured. As usually defined, the MIC is the lowest concentration found to suppress growth.
